Results: ChEMBL document CHEMBL4152319, “5-Hydroxypyrido[2,3-b]pyrazin-6(5H)-one derivatives as novel dual inhibitors of HIV-1 reverse transcriptase-associated ribonuclease H and integrase” (Eur J Med Chem, 2018)

Assays:
[1] = target: Human immunodeficiency virus type 1 integrase (Human immunodeficiency virus 1, UniProt Q7ZJM1); assay: Inhibition of recombinant HIV1 integrase strand transfer activity using biotin-labeled double-stranded HIV-1 LTR U5 donor DNA substrate pretreated for 5 mins followed by substrate addition and measured after 30 mins by ELISA
[2] = Cytotoxicity against human MT4 cells after 5 days by MTT assay; assay type: cell-based
In short: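 Mock-infected MT-4 cells at 6×10^5 cells/mL were set up in triplicate wells alongside the infected series, with serial five-fold compound dilutions. Viability was measured by MTT at 540 and 690 nm after five days, using the median OD of two or three wells. CC50 is the concentration reducing viability of mock-infected cells by 50%.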

[3] = target: Human immunodeficiency virus type 1 reverse transcriptase (Human immunodeficiency virus 1, UniProt Q72547); assay: Inhibition of HIV-1 BH10 reverse transcriptase RNase H activity expressed in Escherichia coli using [32P]-labeled template primer 31Trna/21P as substrate pretreated for 5 mins followed by substrate addition by polyacrylamide gel electrophoresis method
In short: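 Wild-type HIV-1 BH10 RT (20-40 nM) was preincubated with compound for 5 min at 37 °C in 50 mM Tris-HCl pH 8.0, 50 mM NaCl, 5 mM MgCl2, 5% DMSO. Reaction was started with 25 nM 5'-32P-labeled 31Trna/21P and run 20 s at 37 °C. Cleavage products were resolved on denaturing PAGE and quantified by phosphorimaging. IC50 came from dose-response curves over 0.2-100 μM.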

[4] = system: Human immunodeficiency virus 1; assay: Selectivity ratio of IC50 for HIV-1 BH10 reverse transcriptase RNase H activity to IC50 for recombinant HIV1 integrase strand transfer activity
In short: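 Ratio of RNase H IC50 to IN IC50. The RNase H IC50 came from the gel-based cleavage assay. The IN IC50 came from an ELISA strand-transfer assay: biotinylated LTR U5 donor DNA on streptavidin plates, full-length recombinant IN added, compound for 5 min at room temperature, then target DNA for 30 min at 37 °C. Products were detected with HRP antibody, TMB and A450.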

[5] = system: Human immunodeficiency virus 1; assay: Antiviral activity against Human immunodeficiency virus 1 3B infected in MT4 cells assessed as protection against virus-induced cytopathic effect measured 5 days post infection by MTT assay; assay type: functional, organism-based; conditions: MT4, 120 h
In short: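 MT-4 cells resuspended at 6×10^5 cells/mL, infected with HIV-1 IIIB at 100-300 CCID50. Serial five-fold compound dilutions were run in triplicate wells. Viability was read by MTT reduction at 540 and 690 nm five days after infection, using the median OD of two or three wells. EC50 is the concentration giving 50% protection from viral cytopathicity.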

Sequence of Human immunodeficiency virus type 1 integrase (Q7ZJM1 whole entry): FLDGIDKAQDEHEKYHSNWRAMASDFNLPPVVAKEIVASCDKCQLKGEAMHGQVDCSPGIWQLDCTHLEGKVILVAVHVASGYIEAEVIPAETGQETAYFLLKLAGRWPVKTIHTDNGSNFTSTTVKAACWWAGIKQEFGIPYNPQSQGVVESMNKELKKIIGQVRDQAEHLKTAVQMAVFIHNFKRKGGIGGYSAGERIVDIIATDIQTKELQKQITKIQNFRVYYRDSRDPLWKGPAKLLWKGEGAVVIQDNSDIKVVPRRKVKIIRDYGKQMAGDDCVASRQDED

Structure (SMILES) | IC50 [1] [µM] | IC50 [3] [µM] | Ratio IC50 [4] | CC50 at 120 h [2] [µM] | EC50 [5] [µM]
COC(=O)c1c(Nc2ccc3ccccc3c2)c2nccnc2n(O)c1=O | 6.74 | 5.11 | 0.76 | 7.15 | > 7.15
Cc1nnc(C(=O)NC(C)(C)c2nc(C(=O)NCc3ccc(F)cc3)c(O)c(=O)n2C)o1 |  |  |  | > 56.2 | 0.0117
COC(=O)c1c(Nc2ccc(-c3cccc(C#N)c3)cc2)c2nccnc2n(O)c1=O | > 25 | 13.3 |  | 5.68 | > 5.68
COC(=O)c1c(Nc2ccc(-c3ccc(C#N)cc3)cc2)c2nccnc2n(O)c1=O | 1.18 | 1.77 | 1.5 | 0.34 | > 0.34
COC(=O)c1c(Nc2cccc3ccccc23)c2nccnc2n(O)c1=O | > 25 | 4.3 |  | 1.38 | > 1.38
CC(C)c1ccc(O)c(=O)c(O)c1 [BETA-THUJAPLICINOL] |  | 2.5 |  |  | 
COC(=O)c1c(Nc2ccc(-c3ccccc3)cc2)c2nccnc2n(O)c1=O | > 25 | 5.25 |  | 7 | > 7
COC(=O)c1c(Nc2ccc(-c3cncnc3)cc2)c2nccnc2n(O)c1=O | 1.49 | 3.24 | 2.17 | 8.04 | > 8.04
COC(=O)c1c(Nc2cccc(-c3ccc(OC)c(OC)c3)c2)c2nccnc2n(O)c1=O | 0.22 | 4.72 | 21.4 | 1.32 | > 1.32

Continued, in another order:

IC50 [1] [µM] | IC50 [3] [µM] | Ratio IC50 [4] | Structure (SMILES) | CC50 at 120 h [2] [µM] | EC50 [5] [µM]
10.8 | 1.85 | 0.17 | COC(=O)c1c(Nc2cccc(-c3cncnc3)c2)c2nccnc2n(O)c1=O | 5.89 | > 5.89
0.25 | 4.02 | 16.1 | COC(=O)c1c(Nc2cccc(-c3cccc(C#N)c3)c2)c2nccnc2n(O)c1=O | 1.16 | > 1.16
> 25 | 5.9 |  | COC(=O)c1c(Nc2ccc(-c3ccc(OC)c(OC)c3)cc2)c2nccnc2n(O)c1=O | 1.47 | > 1.47
22.8 | 5.56 | 0.24 | COC(=O)c1c(Nc2cccc(-c3ccc(C#N)cc3)c2)c2nccnc2n(O)c1=O | 1.19 | > 1.19
